Source: ChEMBL document CHEMBL1145192, “Discovery of a novel class of reversible non-peptide caspase inhibitors via a structure-based approach” (J Med Chem, 2005)

How the values were obtained:
[1] = target: T1, Caspase-7 (Homo sapiens, UniProt P55210); assay: Inhibitory concentration against caspase-7 expressed in Escherichia coli. BL21(DE3) by fluorometric assay
T1 sequence (P55210 whole entry): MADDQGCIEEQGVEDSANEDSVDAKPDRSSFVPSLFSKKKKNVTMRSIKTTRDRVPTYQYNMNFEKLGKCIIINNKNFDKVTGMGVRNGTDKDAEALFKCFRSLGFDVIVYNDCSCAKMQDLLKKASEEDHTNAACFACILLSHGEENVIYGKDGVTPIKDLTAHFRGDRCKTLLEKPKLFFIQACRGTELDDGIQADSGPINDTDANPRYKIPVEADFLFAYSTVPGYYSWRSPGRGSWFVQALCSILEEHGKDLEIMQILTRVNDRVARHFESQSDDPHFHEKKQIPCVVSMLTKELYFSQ

[2] = target: T2, Caspase-8 (Homo sapiens, UniProt Q14790); assay: Inhibitory concentration against caspase-8 expressed in Escherichia coli. BL21(DE3) by fluorometric assay
[3] = target: T2, Caspase-8; assay: Binding affinity against caspase-8 expressed in Escherichia coli. BL21(DE3) by fluorometric assay
In short: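 E. coli-expressed active caspase-8, titrated with Z-VAD-FMK, 25-50 nM, with 40 µM Ac-IETD-AFC in 10 mM phosphate buffer (pH 7.5), 10 mM NaCl. Fluorescence at ex 405 / em 505 nm, followed kinetically over 30 min at room temperature. Ki from Lineweaver-Burk double-reciprocal analysis over varied substrate concentrations, assuming competitive inhibition.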

[4] = target: T3, Caspase-3 (Homo sapiens, UniProt P42574); assay: Inhibitory concentration against caspase-3 expressed in Escherichia coli. BL21(DE3) by fluorometric assay
T3 sequence (P42574 whole entry): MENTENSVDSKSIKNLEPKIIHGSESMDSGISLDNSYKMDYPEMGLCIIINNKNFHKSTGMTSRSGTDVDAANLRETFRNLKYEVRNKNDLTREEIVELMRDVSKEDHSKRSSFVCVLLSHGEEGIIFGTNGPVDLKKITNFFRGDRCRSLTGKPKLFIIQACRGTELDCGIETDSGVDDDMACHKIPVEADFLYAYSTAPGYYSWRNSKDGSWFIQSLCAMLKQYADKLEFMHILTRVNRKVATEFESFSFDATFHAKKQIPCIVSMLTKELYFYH

T2 sequence (Q14790 217-374 limits assumed): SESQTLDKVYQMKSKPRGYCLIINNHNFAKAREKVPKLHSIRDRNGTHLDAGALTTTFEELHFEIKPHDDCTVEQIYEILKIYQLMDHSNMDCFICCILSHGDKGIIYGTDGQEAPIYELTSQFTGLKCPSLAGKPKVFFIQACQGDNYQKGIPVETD
T2 sequence (Q14790 385-479 limits assumed): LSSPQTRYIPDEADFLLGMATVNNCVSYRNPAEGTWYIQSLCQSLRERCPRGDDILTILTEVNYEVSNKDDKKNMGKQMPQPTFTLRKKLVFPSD

Row | SMILES | IC50 [1] [µM] | IC50 [2] [µM] | Ki [3] [µM] | IC50 [4] [µM]
1 | O=C(Oc1ccc(Cl)cc1)c1csc(C2COc3ccccc3O2)n1 (configuration not stated) | > 200 | > 200 |  | 
2 | CCOC(=O)c1csc(C2COc3ccccc3O2)n1 (configuration not stated) |  |  | 30 | 
3 | FC(F)(F)c1cccc(-c2csc(C3COc4ccccc4O3)n2)c1 (configuration not stated) |  |  | 2.7 | 
4 | Cc1nc(C2COc3ccccc3O2)sc1C(=O)O (configuration not stated) | > 200 | > 200 |  | 128
5 | O=C(Sc1cccs1)c1csc(C2COc3ccccc3O2)n1 (configuration not stated) | > 200 | 62 |  | 
6 | CN(C)C(=O)c1csc(C2COc3ccccc3O2)n1 (configuration not stated) | > 200 | > 200 |  | 129

The remaining lines, values ahead:

Row | IC50 [1] [µM] | IC50 [2] [µM] | Ki [3] [µM] | IC50 [4] [µM] | SMILES
7 | > 200 | > 200 |  |  | CCOC(=O)c1sc(C2COc3ccccc3O2)nc1C (configuration not stated)
8 | 170 | 75 |  | > 200 | O=C(O)c1csc(C2COc3ccccc3O2)n1 (configuration not stated)
9 |  |  |  | > 1000 | COc1ccc(N/C=C(\C#N)c2nc(-c3cc4cc([N+](=O)[O-])ccc4oc3=O)cs2)cc1
10 | > 200 | > 200 |  | 150 | O=C(c1csc(C2COc3ccccc3O2)n1)N1CCOCC1 (configuration not stated)
11 | > 200 | 60 |  | 133 | O=C(NCc1ccco1)c1csc(C2COc3ccccc3O2)n1 (configuration not stated)
12 |  |  |  | > 100 | CCOC(=O)c1ccc(N/C=C(\C#N)c2nc(-c3cc4cc([N+](=O)[O-])ccc4oc3=O)cs2)cc1
13 | > 200 | 60 |  |  | O=C(Oc1ccccc1)c1csc(C2COc3ccccc3O2)n1 (configuration not stated)
